Source: article PMC9035732 (Photoacoustics, 2022)

Legend:
[1] = tested on: orthotopic human HCC xenograft tumors (SK-Hep1); assay: In vivo photoacoustic imaging of orthotopic human HCC xenograft tumors; parameters: species or system mouse; conditions: intravenous, peptide 300 μM in 200 μL PBS; ICG 2.46 mg/kg; λex = 774 nm
Procedure, shortened: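 Mice were female athymic nude mice bearing orthotopic SK-Hep1 tumors, which were first established subcutaneously in the flank. IRDye800-labeled target or control peptide was given i.v. in 200 µL PBS. Blocking groups got unlabeled peptide injected beforehand, and ICG 2.46 mg/kg i.v. served as comparator. 3D photoacoustic images (excitation 774 nm) were taken before and at 0.5, 1, 1.5, 1.75, 2, 4 and 24 h. Intensity came from 2D maximum-intensity projections, with pre-injection images as background, and was expressed as tumor/background ratio.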

[2] = tested on: orthotopic human HCC xenograft tumors (SK-Hep1); format: in vivo, mouse; conditions: 1.75 h post-injection, mean±SD, n = 8 mice per group; λex = 785 nm
Procedure, shortened: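 Tumors were orthotopic SK-Hep1 xenografts in female athymic nude mice; the cells were first grown subcutaneously in the hind flank. Mice received IRDye800-labeled target or control peptide i.v. Other groups were pre-blocked with unlabeled peptide or given ICG. Paired white-light and fluorescence laparoscopic images were taken at 1.75 h post-injection. Ultrasound and MR confirmed tumor location.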

time of peak photoacoustic intensity in tumor post-injection [1]: not observed within 24 h
SMILES: CC1(C)C(/C=C/C=C/C=C/C=C2\N(CCCCS(=O)(=O)O)c3ccc4ccccc4c3C2(C)C)=[N+](CCCCS(=O)(=O)[O-])c2ccc3ccccc3c21 [ICG, Indocyanine green]
mean T/B ratio, laparoscopic fluorescence imaging [2]: 0.87 ± 0.2
